Assay results: ChEMBL document CHEMBL1134534, “Phenylpiperazinylalkylamino substituted pyridazinones as potent alpha(1) adrenoceptor antagonists” (J Med Chem, 2001)
Calls of active or inactive are those of the source. The rule behind the calls is not given here.

What was measured:
[1] = biological target: T1, 5-hydroxytryptamine receptor 1A (Homo sapiens, UniProt P08908); assay: Binding affinity towards human cloned 5-hydroxytryptamine 1A receptor using [3H]8-OH-DPAT as radioligand
T1 sequence (P08908 whole entry): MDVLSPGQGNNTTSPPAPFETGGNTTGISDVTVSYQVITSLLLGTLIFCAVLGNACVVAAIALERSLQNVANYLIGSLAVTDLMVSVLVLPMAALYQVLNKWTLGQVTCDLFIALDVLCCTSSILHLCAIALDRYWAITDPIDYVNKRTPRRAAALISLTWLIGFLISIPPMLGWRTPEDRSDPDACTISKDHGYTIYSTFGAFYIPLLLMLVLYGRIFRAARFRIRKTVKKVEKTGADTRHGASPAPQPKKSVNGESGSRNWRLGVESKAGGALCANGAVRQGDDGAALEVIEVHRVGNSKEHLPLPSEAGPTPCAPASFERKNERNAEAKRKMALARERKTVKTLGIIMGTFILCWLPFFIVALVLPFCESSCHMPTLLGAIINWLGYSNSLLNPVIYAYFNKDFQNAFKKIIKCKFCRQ

[2] = biological target: T2, Alpha-1A adrenergic receptor (Homo sapiens) (UniProt P35348); assay: Experimental binding affinity for alpha-1A-adrenergic receptor
T2 sequence (whole entry): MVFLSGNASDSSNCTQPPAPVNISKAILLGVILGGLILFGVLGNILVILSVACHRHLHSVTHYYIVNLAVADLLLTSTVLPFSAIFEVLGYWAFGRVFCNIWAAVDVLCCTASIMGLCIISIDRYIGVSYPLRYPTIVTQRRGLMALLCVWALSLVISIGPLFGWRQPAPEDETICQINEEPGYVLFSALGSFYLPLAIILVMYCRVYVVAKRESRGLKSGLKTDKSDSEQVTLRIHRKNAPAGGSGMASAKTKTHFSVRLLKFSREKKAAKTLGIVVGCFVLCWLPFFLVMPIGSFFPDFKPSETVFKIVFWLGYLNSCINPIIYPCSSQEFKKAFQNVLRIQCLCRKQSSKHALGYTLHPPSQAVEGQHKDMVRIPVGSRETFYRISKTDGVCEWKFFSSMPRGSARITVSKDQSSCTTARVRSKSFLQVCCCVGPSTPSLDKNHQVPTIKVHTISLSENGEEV
Method in brief: (§1)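 Membranes (30 µg protein) from CHO cells stably transfected with each human α1 subtype. Nonspecific binding defined with 10 µM phentolamine. Filtration. IC50 from curve fit, converted to Ki by Cheng–Prusoff. Triplicates; 2–3 experiments.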

[3] = biological target: T3, Alpha-1A adrenergic receptor (Homo sapiens, UniProt P35348); assay: Binding affinity towards human cloned alpha-1A-adrenoceptor using [3H]prazosin as radioligand
T3 sequence (P35348 whole entry): T2 sequence (whole entry)

[4] = biological target: T4, Alpha-1B adrenergic receptor (Homo sapiens) (UniProt P35368); assay: Experimental binding affinity for alpha-1B-adrenergic receptor; method in brief: as §1
T4 sequence (whole entry): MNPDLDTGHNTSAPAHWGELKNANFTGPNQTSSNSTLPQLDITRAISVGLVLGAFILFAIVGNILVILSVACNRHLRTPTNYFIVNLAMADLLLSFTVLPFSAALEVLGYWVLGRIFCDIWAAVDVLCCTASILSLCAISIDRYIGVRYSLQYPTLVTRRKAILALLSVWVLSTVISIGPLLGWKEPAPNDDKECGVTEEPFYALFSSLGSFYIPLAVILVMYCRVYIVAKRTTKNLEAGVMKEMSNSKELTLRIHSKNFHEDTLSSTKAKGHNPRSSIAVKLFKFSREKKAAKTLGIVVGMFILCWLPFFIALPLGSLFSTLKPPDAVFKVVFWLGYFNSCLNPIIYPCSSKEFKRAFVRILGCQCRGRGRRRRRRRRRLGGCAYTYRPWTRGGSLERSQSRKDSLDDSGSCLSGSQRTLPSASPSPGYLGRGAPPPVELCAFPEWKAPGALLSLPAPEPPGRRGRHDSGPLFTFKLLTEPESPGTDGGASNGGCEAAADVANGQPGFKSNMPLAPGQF

[5] = biological target: T5, Alpha-1B adrenergic receptor (Homo sapiens, UniProt P35368); assay: Binding affinity towards human cloned alpha-1B-adrenoceptor using [3H]prazosin as radioligand
T5 sequence (P35368 whole entry): T4 sequence (whole entry)

[6] = biological target: T6, Alpha-1D adrenergic receptor (Homo sapiens, UniProt P25100); assay: Binding affinity towards human cloned alpha-1D-adrenoceptor using [3H]prazosin as radioligand
T6 sequence (P25100 whole entry): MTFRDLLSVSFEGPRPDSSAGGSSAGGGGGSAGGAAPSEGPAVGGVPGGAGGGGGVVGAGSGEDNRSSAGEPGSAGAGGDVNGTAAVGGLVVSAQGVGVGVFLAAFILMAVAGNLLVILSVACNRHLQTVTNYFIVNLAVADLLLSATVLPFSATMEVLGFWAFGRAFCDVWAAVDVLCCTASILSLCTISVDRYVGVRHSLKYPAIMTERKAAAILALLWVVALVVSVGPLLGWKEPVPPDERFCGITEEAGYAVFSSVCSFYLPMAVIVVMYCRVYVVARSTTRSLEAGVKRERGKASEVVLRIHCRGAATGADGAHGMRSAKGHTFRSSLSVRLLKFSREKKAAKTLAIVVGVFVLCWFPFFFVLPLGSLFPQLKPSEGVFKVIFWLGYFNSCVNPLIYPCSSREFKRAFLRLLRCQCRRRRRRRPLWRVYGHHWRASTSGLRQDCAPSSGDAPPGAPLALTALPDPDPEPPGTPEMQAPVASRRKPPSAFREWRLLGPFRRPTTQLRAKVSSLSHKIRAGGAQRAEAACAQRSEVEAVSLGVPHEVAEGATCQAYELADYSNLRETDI

[7] = biological target: T7, Alpha-1D adrenergic receptor (Homo sapiens) (UniProt P25100); assay: Experimental binding affinity for alpha-1D-adrenergic receptor; method in brief: as §1
T7 sequence (whole entry): T6 sequence (P25100 whole entry)

[8] = biological target: T8, 5-hydroxytryptamine receptor 1A (Homo sapiens) (UniProt P08908); assay: Ability to influence the binding of [35S]GTP-gamma-S, to HeLa cell membranes expressing the human 5-hydroxytryptamine 1A receptor; Not active; assay type: functional
T8 sequence (whole entry): T1 sequence (P08908 whole entry)
Method in brief: (§2)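 Membranes from HeLa cells stably expressing human 5-HT1A, in 20 mM HEPES, 3 mM MgSO4, 120 mM NaCl pH 7.4. Preincubated 20 min at 30 °C with 30 µM GDP and compound (100 µM to 0.1 nM), then [35S]GTPγS (150–250 pM) added for a further 30 min at 30 °C. Nonspecific binding defined with 10 µM GTPγS. Filtration, scintillation counting. pEC50 from nonlinear curve fit; 2–3 experiments.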

[9] = biological target: T8, 5-hydroxytryptamine receptor 1A (Homo sapiens); assay: Percent of maximum effect on binding of [35S]GTP-gamma-S, to HeLa cell membranes expressing the human 5-hydroxytryptamine 1A receptor; assay type: functional
Method in brief: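 [35S]GTPγS binding on human 5-HT1A-expressing HeLa membranes, with 30 µM GDP, compound 100 µM–0.1 nM, 20 min then 30 min at 30 °C. Stimulation given as percent increase over basal, with the maximal 5-HT response set to 100%. Emax taken from the nonlinear curve fit; 2–3 experiments.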

[10] = biological target: T1, 5-hydroxytryptamine receptor 1A; assay: Ability to influence the binding of [35S]GTP-gamma-S, to HeLa cell membranes expressing the human 5-hydroxytryptamine 1A receptor; assay type: functional; method in brief: as §2

SMILES	Ki [1] [nM]	pK1a [2]	Ki [3] [nM]	pK1b [4]	Ki [5] [nM]	Ki [6] [nM]	pK1d [7]	NA [8]	Effect [9] [%]	EC50 [10] [nM]
COc1ccccc1N1CCN(CCCNc2cc(-c3ccccc3)nn(C)c2=O)CC1	127	8.59	2.59	8.26	5.51	11.8	7.93			
COc1ccccc1N1CCN(CCNc2c(C(C)=O)c(C)nn(C)c2=O)CC1	13	8.64	2.29	7.3	49.8	3.2	8.5			
COc1ccccc1N1CCN(CCNc2c(C(C)=O)c(-c3ccccc3)nn(C)c2=O)CC1	2.47	9.46	0.63	8.48	3.29	0.13	9.89	inactive		
COc1ccccc1N1CCN(CCNc2cc(-c3ccccc3)nn(C)c2=O)CC1	14	9.66	0.22	8.7	2.01	11.8	7.93			
CC(=O)c1c(-c2ccccc2)nn(C)c(=O)c1NCCN1CCN(c2ccccc2F)CC1	24.1	9.49	0.32	8.42	3.77	0.49	9.31			
COc1ccccc1N1CCN(c2c(C(C)=O)c(-c3ccccc3)nn(C)c2=O)CC1	> 1000	6.79	163	6.59	259	> 10000	5			
COc1ccccc1N1CCN(CCNc2c(C(=O)C(C)C)c(-c3ccccc3)nn(C)c2=O)CC1	10.2	9.74	0.18	9.19	0.64	0.43	9.37	inactive		
COc1ccc(Cl)cc1N1CCN(CCNc2c(C(C)=O)c(-c3ccccc3)nn(C)c2=O)CC1	76.2	9.55	0.28	8.4	3.95	0.41	9.39			
CCC(=O)c1c(-c2ccccc2)nn(C)c(=O)c1NCCN1CCN(c2ccccc2OC)CC1	4.06	9.72	0.19	8.84	1.45	0.25	9.6		19	2.51
CCCN(CCC)C1CCc2cccc(O)c2C1 (centres undefined) [8-OH-DPAT]					5980				100	
CC(=O)c1c(-c2ccccc2)nn(C)c(=O)c1NCCN1CCN(c2ccccc2Cl)CC1	11.6	9.52	0.3	9.12	0.75	0.25	9.6			
COc1ccccc1N1CCN(CCCNc2c(C(C)=O)c(-c3ccccc3)nn(C)c2=O)CC1	134	8.82	1.51	7.69	20.3	4.32	8.37			
COc1ccccc1N1CCN(CCNc2cc(C)nn(C)c2=O)CC1	32.1	7.73	18.6	7.48	33.1	17.7	7.75			
COc1ccc(Cl)cc1N1CCN(CCNc2cc(-c3ccccc3)nn(C)c2=O)CC1	322	9	1	8.75	1.76	1.07	8.97			
COc1ccc(Cl)cc1N1CCN(CCCCNc2c(C(C)=O)c(C)nn(C)c2=O)CC1	1.39	8.52	2.99	7.39	49.1	5.96	8.3			
COc1ccc(Cl)cc1N1CCN(CCCNc2c(C(C)=O)c(C)nn(C)c2=O)CC1	11.2	9.29	0.53	8.1	8.04	5.34	8.27			
COc1ccc(Cl)cc1N1CCN(CCCNc2cc(-c3ccccc3)nn(C)c2=O)CC1	> 1000	8.7	2	8.7	2.01	2.92	8.53			
COc1ccccc1N1CCN(CCCNc2c(C(C)=O)c(C)nn(C)c2=O)CC1	1.48	9.09	0.89	7.27	53.4	34.5	7.46		17	1.58
COc1ccc(Cl)cc1N1CCN(CCCNc2c(C(C)=O)c(-c3ccccc3)nn(C)c2=O)CC1	1000	8.64	0.44	8.85	1.44	3.92	8.41			
